Assay results as given in ChEMBL document CHEMBL1131329, “Synthesis and antiviral activity of novel acyclic nucleosides: discovery of a cyclopropyl nucleoside with potent inhibitory activity against herpesviruses” (J Med Chem, 1998).
Values after ≈ are worked out from the molar mass of the structure shown.

Tests used:
[1] = system: HFF; test: Minimum cytotoxic concentration against uninfected HFF cells; type: functional, Homo sapiens
How it was run: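 Uninfected HFF cells under MEM with 2% FBS in 0.25% agarose overlay with test compound, 5 days at 37 °C in 5% CO2. Examined microscopically for gross morphologic changes, then treated with MTT and 30% SDS; highest concentration 320 μg/mL. Value is the minimum concentration giving morphologic change. Triplicate.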

[2] = system: HFF; test: Inhibitory activity against DM625 strain of zoster virus(VZV) by plaque reduction assay in HFF cells; type: functional, cell-based; conditions: Homo sapiens
[3] = system: CCRF-CEM; test: Inhibitory activity against 1RF strain of HIV-1 by plaque reduction assay in CEM cells; type: functional, cell-based
How it was run: (§1)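 CEM cells pregrown in RPMI 1640 with 10% FCS; HIV-1 RF strain, 32-100 CCID50 units per 0.1 mL, added together with test compound. Incubated 7 days at 37 °C in 5% CO2. CPE inhibition read by MTT dye uptake; IC50 derived. Triplicate.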

[4] = system: HFF; test: Selectivity index is the ratio between IC50 (Anti-VZV Activity (DM625 in HFF Cells)) and minimum cytotoxic concentration (against HFF cells) values of the compound; type: functional
[5] = system: Vero; test: Inhibition of Tomioka strain of herpes simplex virus( Tomioka strain of HSV-1) by quantitative CPE reduction assay in vero cells; type: functional, cell-based, Human alphaherpesvirus 1
How it was run: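 Vero cells in EMEM with 2% FBS, 3-fold compound dilutions, infected with HSV-1 Tomioka at about 100 TCID50 per well. After 3 days at 37 °C in 5% CO2, cells stained with neutral red for 45 min. Dye eluted in pH 4.2 citrate-ethanol, A550 read. Cell control set to 100% and blank to 0%; IC50 is the concentration giving 50% OD. Quadruplicate.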

[6] = system: Vero; test: Cytotoxic concentration to uninfected vero cells; type: functional, Chlorocebus sabaeus
How it was run: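 Uninfected Vero cells were run through the same neutral red dye-uptake method as the antiviral test: 3-fold dilutions in EMEM with 2% FBS, 3 days at 37 °C in 5% CO2, A550 read. CC50 is the concentration giving 50% of the cell-control OD. Quadruplicate.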

[7] = system: CCRF-CEM; test: Cytotoxic concentration against uninfected CEM cells; type: functional, Homo sapiens
How it was run: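 Uninfected CEM cells in RPMI 1640 with 10% FCS, exposed to test compound for 7 days at 37 °C in 5% CO2. Cytotoxicity measured by MTT dye uptake and expressed as CC25. Triplicate.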

[8] = system: CCRF-CEM; test: Compound tested for inhibitory activity by plaque reduction assay against HIV-1RF strain in CEM cells; type: functional, cell-based; conditions: Homo sapiens; how it was run: as §1
[9] = system: CCRF-CEM; test: compound tested for inhibitory activity by plaque reduction assay against HIV-1 in CEM cells; type: functional, cell-based; conditions: Homo sapiens
[10] = system: CCRF-CEM; test: compound tested for anti-HIV-1 activity by plaque reduction assay against HIV-1 in CEM cells; type: functional; conditions: Homo sapiens; how it was run: as §1
[11] = Homo sapiens, CCRF-CEM, read-out: IC50
[12] = Chlorocebus sabaeus, Vero, read-out: IC50
[13] = Chlorocebus sabaeus, Vero, read-out: CC50

SMILES | IC50 [3, 11] | IC50 [5, 12] | CC50 [6, 13] | CC25 [7] | further results
Nc1ncnc2c1ncn2C[C@]1(CO)C[C@@H]1CO | > 100 µg/mL | 47 µg/mL (≈ 189 µM) | 120 µg/mL (≈ 481 µM) | 19.8 µg/mL (≈ 79.4 µM) | MTC [1]: 320; IC50 [2]: 19.8 µg/mL (≈ 79.4 µM); SI [4]: 16
Nc1nc(O)c2ncn(C[C@@]3(CO)O[C@@H]3CO)c2n1 | – | > 500 µg/mL | > 500 µg/mL | – | –
Nc1nc(O)c2ncn(C[C@@]3(CO)C[C@H]3CO)c2n1 | > 100 µg/mL | 10 µg/mL (≈ 37.7 µM) | > 500 µg/mL | >100 µg/mL | MTC [1]: 320 µg/mL; IC50 [2]: 19.4 µg/mL (≈ 73.1 µM); SI [4]: 16
OC[C@@H]1C[C@@]1(CO)Cn1cnc2c(O)ncnc21 | 25.7 µg/mL (≈ 103 µM) | > 500 µg/mL | > 500 µg/mL | >100 µg/mL | –
Nc1ccn(C[C@]2(CO)C[C@H]2CO)c(=O)n1 | > 100 µg/mL | > 500 µg/mL | > 500 µg/mL | >100 µg/mL | –
Nc1nc(O)c2ncn(CC3[C@@H](CO)[C@H]3CO)c2n1 (stereo partly drawn) | – | > 500 µg/mL | > 500 µg/mL | – | –
Nc1nc(O)c2ncn(C[C@@]3(CO)O[C@H]3CO)c2n1 | – | 14 µg/mL (≈ 52.4 µM) | > 500 µg/mL | – | –
OC[C@H]1C[C@@]1(CO)Cn1cnc2c(O)ncnc21 | 20.1 µg/mL (≈ 80.3 µM) | > 500 µg/mL | > 500 µg/mL | >100 µg/mL | –
Nc1ccn(C[C@]2(CO)C[C@@H]2CO)c(=O)n1 | 23.7 µg/mL (≈ 105 µM) | 120 µg/mL (≈ 533 µM) | > 500 µg/mL | >100 µg/mL | –
Nc1nc(O)c2ncn(CC3[C@H](CO)[C@H]3CO)c2n1 (stereo partly drawn) | – | > 500 µg/mL | > 500 µg/mL | – | MTC [1]: 320 µg/mL; IC50 [2]: 240 µg/mL (≈ 905 µM); SI [4]: 1.3
Nc1nc(O)c2ncn(C/C(=C\CO)CO)c2n1 | > 100 µg/mL | 4.2 µg/mL (≈ 16.7 µM) | > 500 µg/mL | >100 µg/mL | MTC [1]: 320 µg/mL; IC50 [2]: 3.2 µg/mL (≈ 12.7 µM); SI [4]: 100
Nc1ncnc2c1ncn2C/C(=C/CO)CO | > 100 µg/mL | > 500 µg/mL | 260 µg/mL (≈ 1110 µM) | >100 µg/mL | –
Cc1cn(C/C(=C/CO)CO)c(=O)[nH]c1=O | > 100 µg/mL | > 500 µg/mL | > 500 µg/mL | >100 µg/mL | –
Cc1cn(C/C(=C\CO)CO)c(=O)[nH]c1=O | > 100 µg/mL | > 500 µg/mL | > 500 µg/mL | >100 µg/mL | –
Nc1ncc2ncn(CC3(CO)CC3CO)c2n1 (stereo not drawn) | – | 30 µg/mL (≈ 120 µM) | > 500 µg/mL | – | –
Nc1nc(O)c2ncn(C/C(=C/CO)CO)c2n1 | > 100 µg/mL | 4.2 µg/mL (≈ 16.7 µM) | > 500 µg/mL | >100 µg/mL | MTC [1]: >320 µg/mL; IC50 [2]: 52.8 µg/mL (≈ 210 µM); SI [4]: >6.1
Nc1nc(O)c2ncn(C[C@]3(CO)C[C@H]3CO)c2n1 | > 100 µg/mL | 0.02 µg/mL (≈ 0.0754 µM) | 240 µg/mL (≈ 905 µM) | >100 µg/mL | MTC [1]: 320 µg/mL; IC50 [2]: 0.2 µg/mL (≈ 0.754 µM); SI [4]: 1600
Nc1ncnc2c1ncn2C/C(=C\CO)CO | – | > 500 µg/mL | 260 µg/mL (≈ 1110 µM) | >100 µg/mL | IC50 [8]: > 100 µg/mL
Nc1nc(N)c2ncn(CC3(CO)CC3CO)c2n1 (stereo not drawn) | 32.1 µg/mL (≈ 121 µM) | 29 µg/mL (≈ 110 µM) | > 500 µg/mL | >100 µg/mL | –
Nc1nc(O)c2ncn(C[C@@]3(CO)C[C@@H]3CO)c2n1 (stereo in doubt; 3) | – | – | – | – | IC50 ([5]; vero): 0.046 µg/mL (≈ 0.173 µM); CC50 [6]: 530 µg/mL (≈ 2000 µM)
Nc1nc(O)c2ncn(C[C@@]3(CO)C[C@@H]3CO)c2n1 (stereo in doubt; 3b) | – | – | > 500 µg/mL | – | IC50 ([5]; vero): 2.2 µg/mL (≈ 8.29 µM)
Cc1cn(C[C@]2(CO)C[C@@H]2CO)c(=O)[nH]c1=O (stereo in doubt; 41a) | – | > 500 µg/mL | > 500 µg/mL | >100 µg/mL | IC50 ([3]; ccrf-cem): > 100 µg/mL
Cc1cn(C[C@]2(CO)C[C@@H]2CO)c(=O)[nH]c1=O (stereo in doubt; 41b) | – | – | – | – | IC50 ([3]; ccrf-cem): 3.2 µg/mL (≈ 13.3 µM)
Nc1nc2c(ncn2COCCO)c(=O)[nH]1 [ACYCLOVIR] | – | 0.81 µg/mL (≈ 3.6 µM) | 820 µg/mL (≈ 3640 µM) | – | MTC [1]: > 320 µg/mL
Cc1cn([C@H]2C[C@H](N=[N+]=[N-])[C@@H](CO)O2)c(=O)[nH]c1=O [ZIDOVUDINE] | – | – | – | – | IC50 [9]: 0.003 µg/mL (≈ 0.0112 µM); CC25 [10]: 35.6 µg/mL (≈ 133 µM)
